Laboratory results published in ChEMBL document CHEMBL3407348, “Antileishmanial activity of quinazoline derivatives: synthesis, docking screens, molecular dynamic simulations and electrochemical studies” (Eur J Med Chem, 2015).
≈ marks a conversion by molar mass, not a printed value.

Columns and labels:
[1] = molecular target: Bifunctional dihydrofolate reductase-thymidylate synthase (Leishmania major, UniProt P07382); assay: Binding affinity to Leishmania major DHFR
Pteridine reductase 1 = molecular target: T1, Pteridine reductase 1 (Leishmania major, UniProt Q01782)
T1 sequence (Q01782 whole entry): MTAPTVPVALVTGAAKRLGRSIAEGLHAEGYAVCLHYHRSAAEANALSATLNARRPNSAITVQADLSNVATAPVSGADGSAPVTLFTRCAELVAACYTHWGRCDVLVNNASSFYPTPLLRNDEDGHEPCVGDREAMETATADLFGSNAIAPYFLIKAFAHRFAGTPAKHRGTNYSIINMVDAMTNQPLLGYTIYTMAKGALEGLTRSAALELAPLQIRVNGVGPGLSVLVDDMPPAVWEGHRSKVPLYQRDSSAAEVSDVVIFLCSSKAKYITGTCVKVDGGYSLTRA

in vitro = details: mouse, L929 cells
Leishmania mexicana [2] = assay: Antiparasitic activity against promastigote form of Leishmania mexicana MHOM/BZ/61/M379 after 72 hrs by haemocytometer; details: MHOM/BZ/61/M379, 72 h
[3] = Retention time of the compound; assay type: physicochemical
How it was run: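 Reverse-phase HPLC on an RP-amide column (150 × 4.6 mm, 5 µm) with guard column. Mobile phase was 10 mM phosphate buffer pH 3.3 and acetonitrile (60:40 v/v) at 1.00 mL/min and 30 °C, with an 8 min run. UV detection at 240 and 272 nm.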

Leishmania mexicana [4] = assay: Antiparasitic activity against promastigote form of Leishmania mexicana MHOM/BZ/61/M379 at 100 uM after 24 hrs by haemocytometer; assay type: functional; details: for inhibition at 100 µM: MHOM/BZ/61/M379, 72 h, in the assay text read “72 hrs” for “24 hrs”
How it was run: (§1)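 Promastigotes were grown in DMEM with L-glutamine and 4,500 mg/L glucose, without bicarbonate, plus 10% fetal calf serum. Serial compound dilutions (1:10 compound:medium) were mixed with an equal volume of 2 × 10⁶ parasites/mL at 26 °C. Parasites were counted by hemacytometer in triplicate. Growth inhibition was expressed as a percentage of the no-drug control, with 100 µM used for the initial screen.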

physchem = details: phosphate buffered saline, pH 7.4
Leishmania mexicana [5] = assay: Antiparasitic activity against promastigote form of Leishmania mexicana MHOM/BZ/61/M379 after 24 hrs by haemocytometer; assay type: functional, organism-based; how it was run: as §1
Leishmania mexicana [6] = details: MHOM/BZ/61/M379, 100 uM
Leishmania mexicana [7] = details: MHOM/BZ/61/M379, 100 uM; remark: listed apart in the source
Leishmania mexicana [8] = assay: Antiparasitic activity against Leishmania mexicana MHOM/BZ/61/M379 assessed as oxygen consumption at 5.74 mM during 1 hr by fluorescence assay (reference value: 100%); assay type: functional
How it was run: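 Promastigotes (5 × 10⁶) were placed in microplate wells containing an oxygen-sensitive fluorophore with the test agent for 1 or 2 h. Oxygen consumption was read as fluorescence on a plate reader and expressed relative to untreated parasites (100%). Sodium cyanide served as the mitochondrial-damage control and dithionite as the oxygen-abolition control. Run in triplicate, with at least four independent experiments.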

Sequence of Bifunctional dihydrofolate reductase-thymidylate synthase (P07382 whole entry): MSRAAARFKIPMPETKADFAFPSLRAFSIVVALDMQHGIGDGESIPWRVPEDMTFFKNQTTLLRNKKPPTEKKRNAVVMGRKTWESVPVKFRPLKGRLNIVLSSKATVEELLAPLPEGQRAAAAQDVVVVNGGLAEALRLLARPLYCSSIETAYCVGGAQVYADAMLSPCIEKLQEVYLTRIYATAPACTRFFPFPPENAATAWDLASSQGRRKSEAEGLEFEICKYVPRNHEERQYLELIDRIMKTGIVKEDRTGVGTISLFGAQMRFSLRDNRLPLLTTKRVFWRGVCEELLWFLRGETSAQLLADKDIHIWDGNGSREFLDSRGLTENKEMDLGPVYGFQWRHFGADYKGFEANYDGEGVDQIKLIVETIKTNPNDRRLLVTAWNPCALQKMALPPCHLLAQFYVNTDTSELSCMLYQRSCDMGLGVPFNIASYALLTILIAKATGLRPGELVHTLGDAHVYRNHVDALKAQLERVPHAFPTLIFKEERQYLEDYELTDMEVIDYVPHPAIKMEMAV

Row | Kd [1] [nM] | Kd (Pteridine reductase 1) [nM] | IC50 (Leishmania mexicana [2]) [µM] | Retention_time [3] [min] | solubility (physchem) [µg/mL] | Compound | inhibition at 100 µM (Leishmania mexicana [4]) [%] | other results
1 | 15800 | 261 |  |  |  | Nc1nc(N)c2cc([N+](=O)[O-])ccc2n1 |  | 
2 |  |  |  |  |  | CC1CS(=O)(=O)CCN1/N=C/c1ccc([N+](=O)[O-])o1 (stereo unspecified) [NIFURTIMOX] |  | viability at 48 h, 100 µM (in vitro): 42%
3 | 241 | 1430 | > 100 | 3.841 |  | Nc1nc(N)c2cc(NCc3ccc([N+](=O)[O-])cc3)ccc2n1 | 20 | 
4 | 752 |  |  | 3.188 | 510 (≈ 1120 µM) | Nc1nc(N)c2cc(NCCn3c(C(F)(F)F)nc4cc(Cl)c(Cl)cc43)ccc2n1 | 0 | 
5 | 1020 | 2400 |  | 3.081 | 380 (≈ 1350 µM) | Nc1nc(N)c2cc(NCc3ccc(O)cc3)ccc2n1 | 0 | 
6 |  |  |  |  |  | MEGLUMINE ANTIMONATE [listing 1 of 2 here] |  | IC50 (Leishmania mexicana [5]): 183 µM
7 |  |  |  |  |  | MEGLUMINE ANTIMONATE [listing 2 of 2 here] |  | inhibition (Leishmania mexicana [4]): 100%
8 | 1580 | 2850 | 14.6 | 3.081 | 250 (≈ 846 µM) | COc1ccc(CNc2ccc3nc(N)nc(N)c3c2)cc1 | 100 | 
9 | 84000 | 58800 |  |  | > 9000 | Nc1ccc2nc(N)nc(N)c2c1 [QUINAZOLINE-2,4,6-TRIAMINE] | 0 | 
10 |  |  |  |  |  | O=S([O-])S(=O)[O-].[Na+].[Na+] |  | Activity (Leishmania mexicana [8]): 175.9%
11 |  |  | 100 |  |  | CCc1nc(N)nc(N)c1-c1ccc(Cl)cc1 [PYRIMETHAMINE] | 50 | 

Row | Compound | Kd [1] [nM] | Kd (Pteridine reductase 1) [nM] | IC50 (Leishmania mexicana [2]) [µM] | Retention_time [3] [min] | solubility (physchem) [µg/mL] | inhibition at 100 µM (Leishmania mexicana [4]) [%] | other results
12 | COc1cc(Cc2cnc(N)nc2N)cc(OC)c1OC [TRIMETHOPRIM] |  |  | > 100 |  |  | 30 | survival (Leishmania mexicana [6]): 70%; survival (Leishmania mexicana [7]): 100%
